Bioassay records as filed in PubChem BioAssay.
IMP-1 inh = blocks Pseudomonas aeruginosa IMP-1 metallo-beta-lactamase | purified IMP-1, nitrocefin hydrolysis, epi-absorbance fluorescence | inhibition, % at 5.6 µM | hit rate 0.45% among 290,000 | AID 1556;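 active = inhibition above the mean plus 3 SD of all compounds in the same screening run, cut at about 4.5% in these data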;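 note: 0% = IMP-1 with DMSO and 100% = DMSO wells lacking enzyme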
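System: purified recombinant IMP-1 beta-lactamase. Medium: Zinc- and detergent-supplemented HEPES buffer, pH 7.1. Compound: one 5.6 µM dose […]. Schedule: 15 min preincubation plus 25 min reaction at 25 °C. Technique: Epi-absorbance fluorescence, 480 nm excitation, 530 nm emission.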
Mot1-301 SUMO = SUMOylation pathway inhibition by Mot1-301 growth rescue | S. cerevisiae Mot1-301 growth rescue, ATP luminescence, 38.5C; percent above DMSO median, 100 means doubled | growth rescue, % at 18.8 µM | hit rate 1% among 320,000 | AID 2716;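 active = every valid replicate shows activation above 250% relative to neutral control wells; inactive = the rest, any valid replicate at or below 250%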;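 note: OY570 slx delta 5 strain wells were the positive control but not used for scaling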
PolyA inhibitor = yeast polyadenylation inhibition | S. cerevisiae SKY197-pL101 polyadenylation reporter, beta-gal luminescence; efflux-impaired pdr1/pdr3 knockout yeast; score 100 = 6 SD above DMSO | activity score, % at 12 µM | hit rate 0.02% among 300,000 | AID 1875;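 active = lowest replicate activity score at least 50, where 100 means six control SD above control mean; inconclusive = lowest score under 50 but half or more replicates reach 50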;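 note: yeast exposed to compound for 9 h at 30 °C; higher score means more reporter readthrough which indicates perturbed polyadenylation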
NALP3 yeast inh = NALP3 inhibition in yeast; Yeast reconstituted NLRP3/ASC/caspase-1, beta-gal luminescence, 24 h; inhibition, % at 10 µM; hit rate 0.39% among 330,000;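 active = inhibition of 50% or more; inactive = inhibition below 50%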;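 note: plate controls were induced DMSO wells for no effect and uninduced yeast grown without galactose for full effect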
VIM-2 inh = blocks Pseudomonas aeruginosa VIM-2 metallo-beta-lactamase. hit rate 0.89% among 290,000. purified VIM-2, nitrocefin hydrolysis, epi-absorbance fluorescence. inhibition, % at 5.6 µM;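 active = inhibition above the mean of all tested compounds plus 3 SD, cutoff set per screening run, cut at about 7.5% in these data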;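 note: red hydrolysis product quenches plate fluorescence so inhibitors raise well fluorescence; 0% = enzyme with DMSO and 100% = DMSO without enzyme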
NALP1 inh = inhibitors of NALP1 inflammasome in yeast; S. cerevisiae NALP1/ASC/caspase-1 growth, X-gal OD620, 72 h; inhibition, % at 10 µM; hit rate 0.61% among 280,000; AID 2071; in the data active = inhibition mostly above about 24%, no sharp cut-off; inactive = mostly below about 32%
An asterisk follows results filed as active; ? = inconclusive; nt = no result shown; ! = a repeat was not active. Hits are enriched below; roughly 2.9% of the tested compounds scored in any of these assays.

SMILES	IMP-1 inh	Mot1-301 SUMO	PolyA inhibitor	NALP3 yeast inh	VIM-2 inh	NALP1 inh
Cc1ccc(C(=O)/C=C/c2ccc(F)cc2)o1	0	-3	2	2	0	20
Fc1ccc(-c2noc(C3CCN(Cc4cccnc4)CC3)n2)cc1	0	848*	-48	2	-2	13
COC(=O)C1CN(C(=O)C(C)Oc2ccc(C)c(C)c2)c2ccccc2O1 (stereo not drawn)	-2	18	-9	12	-2	19
O=C1CCCN1C(=O)CSc1ncnc2sccc12	nt	nt	nt	19	nt	nt
CCOC(=O)C1CCCN(c2nc(C)nc3c2oc2ccccc23)C1 (stereo not drawn)	-2	310	-19	23	10*	10
COc1cccc(-c2c(NC(=O)c3ccco3)oc3ccccc3c2=O)c1	-2	519*	-7	11	-3	12
O=C1c2ccsc2SCCN1Cc1cccc(Cl)c1	-2	-5	-20	39	1	9
CCOC(=O)N1CCN(C(=O)C2CCC(=O)N(Cc3ccc(Cl)cc3)C2)CC1 (stereo not drawn)	-3	-13	-1	1	-2	8
COc1ccc(NC(=S)NCCc2c[nH]c3ccc(OC)cc23)c(OC)c1	-4	157	-1	11	-4	29*
Cc1[nH]c2ccccc2c1/C=N/NC(=O)c1ccccc1	-2	-7	10	-4	0	2
O=C(NCc1ccc(Cl)cc1)C1CCN(C(=O)c2ccc(Cl)cc2)CC1	nt	nt	nt	21	nt	nt
Cc1c(OCC(=O)N[C@@H](Cc2ccccc2)C(=O)O)ccc2c3c(c(=O)oc12)CCC3	1	3	?	-4	12*	8
COc1ccccc1NC(=O)c1ccc(NC(=O)C2CC2C)cc1 (stereo not drawn)	nt	25	nt	6	nt	nt
CCOC(=O)C1=C(O)c2ccccc2C(=O)/C1=C\c1ccc(C)cc1	-3	280*	nt	nt	-3	57
CC(=O)N1CCN(C(=S)c2ccc(N(C)C)cc2)CC1	-3	-7	0	1	1	-13
CCOC(=O)C1CCCN(C2=NC(=O)/C(=C/c3ccc(O)c(OCC)c3)S2)C1 (stereo not drawn)	-1	-28	-23	8	8.9*	3
CCc1cc2c(=O)c(-c3nc4ccccc4[nH]3)coc2c(CN2CCCCC2C)c1O (stereo not drawn)	-2	121	20	8	-4	-5
COc1cc2c(cc1OC)C(C)N(C(=O)C1COc3ccccc3O1)CC2 (stereo not drawn)	1	755*	-46	13	0	-7
CC(C)(C=O)C1=CC(=O)c2ccccc2C1=O	-4	181	nt	nt	-1	48*
Cc1ccc2nc(C(Cl)(Cl)Cl)nc(N/N=C/c3ccncc3)c2c1	-3	-5	-5	0	11*	22
N#C/C(=N\Nc1cccc(C(F)(F)F)c1)C(=O)c1ccsc1	-4	9	-27	48	0	40*
Cc1ccc(S(=O)(=O)N2CCN(C(=O)CC(C)n3nc(C)c(Cl)c3C)CC2)cc1C (stereo not drawn)	-1	-16	0	11	0	11
COc1cc(/C=C/c2cccc[n+]2C)ccc1OCC(=O)Nc1ccccc1C	-3	-4	13	16	-2	22
CC[C@H](C)[C@@H]1NC(=O)c2cc([N+](=O)[O-])cc(I)c2NCC[C@@H](C(N)=O)NC(=O)[C@H](CCCN=C(N)N)NC1=O	-3	11	nt	13	-2	26
Cc1cc(OCC(O)CN2CCN(C)CC2)ccc1C(C)C (stereo not drawn)	-2	-8	-1	5	-3	6
SMILES	IMP-1 inh	Mot1-301 SUMO	PolyA inhibitor	NALP3 yeast inh	VIM-2 inh	NALP1 inh
N#Cc1c(NC(=O)CSc2ncnc3sccc23)oc(-c2ccco2)c1-c1ccco1	7.0*	-2	22	15	2	-16
COc1cc(C2CC(=O)Oc3c(C(CCN4CCOCC4)c4ccc(N(C)C)cc4)c(OC)cc(OC)c32)cc(OC)c1OC (stereo not drawn)	nt	12	58*	17	nt	11
Cc1ccc(-c2cc(C(F)(F)F)n3nc(C(=O)N4CCN5CCCC5C4)cc3n2)cc1 (stereo not drawn)	0	-7	-3	22	10*	18
O=C(CSC1=NS(=O)(=O)c2cc(F)ccc2N1)NCc1ccc(F)cc1	nt	7	15	18	nt	nt
CCOC(=O)N1CCN(C(=S)NC(=O)c2ccc(Br)cc2)CC1	-3	-16	6	-4	-1	-1
Cn1nnnc1SCc1cccc(CSc2nnnn2C)n1	5.3*	83	15	15	0	-20
COc1ccc(C(CNC(=O)c2ccc(-c3nc4ccccc4s3)o2)N2CCCC2)cc1 (stereo not drawn)	nt	154	nt	18	nt	nt
CCOC(=O)C1=C(C)OC(N)=C(C#N)C1c1ccc(C)s1 (stereo not drawn)	0	515*	10	19	1	15
Cc1cccc2c1-c1sc(C(=O)Nc3nccs3)cc1CO2	-3	-2	2	7	-1	23
Cc1ccc(NC(=O)NC2CC(=O)N(c3ccc4c(c3)OCCO4)C2)cc1F (stereo not drawn)	nt	14	-5	27	nt	nt
COc1cc(C)nc(NS(=O)(=O)c2ccccc2Cl)n1	-1	1	14	19	1	39*
Cc1cc(C)n2nc(C(=O)OCC(=O)NCc3ccccc3)nc2n1	nt	6	nt	1	nt	nt
Cc1cccc(C)c1OCC(O)CN1CCC(CN2C(=O)c3cccc4cccc(c34)C2=O)CC1 (stereo not drawn)	-3	-22	20	24	7	43*
c1ccc(-c2nc(-c3cccs3)[nH]c2-c2ccccc2)cc1	-2	-5	-30	-36	-5	8
COc1ccc(-c2oc3cc(OC)c(O)c(OC)c3c(=O)c2OC)cc1O	-2	11	-13	26	12*	-6
CC(=O)Nc1cccc(NC(=O)c2cc3ccccc3o2)c1	-4	1	13	16	-6	20
Nc1c(Cl)ncnc1N/N=C/c1ccccn1	-1	11	nt	nt	-5	94*
COCC(=O)N1CCCC(CNS(=O)(=O)c2ccc(OC)cc2)C1 (stereo not drawn)	-3	670*	-7	12	-1	-11
COc1ccc(Cl)cc1-c1n[nH]c(=S)n1C	-2	-19	-8	6	-2	30
N#Cc1c2ccc(OCC(N)=O)cc2n2ccccc12	-2	371*	2	3	2	11
CN1CCOc2cc(S(=O)(=O)Nc3ccc(F)cc3)ccc21	-2	-2	11	-3	-4	26*
COC(=O)c1cc(C(=O)N2CCN(c3cccc(C)c3C)CC2)cc([N+](=O)[O-])c1	-1	21	103*	12	-5	21
OCCCc1nc2n(n1)C(c1cccs1)C=C(c1ccccc1)N2 (stereo not drawn)	-1	143	23	15	8.4*	-7
CCOc1c(S(=O)(=O)N2CCCC2)ccc(Cl)c1Cl	-2	22	-6	21	0	41*
O=C1CCC(C(=O)OCC(=O)N2N=C3/C(=C/c4ccccc4)CCCC3C2c2ccccc2)N1 (stereo not drawn)	-6	4	0	2	-3	17
Nc1ccccc1N1C(=O)c2cccc3cccc(c23)C1=O	nt	-8	1	2	nt	nt
